We go through 22 molecules from ChEMBL document CHEMBL1122526, “Pyridonecarboxylic acids as antibacterial agents. 4. Synthesis and antibacterial activity of 7-(3-amino-1-pyrrolidinyl)-1-ethyl-6-fluoro-1,4 -dihydro-4-oxo-1,8-naphthyridine-3-carboxylic acid and its analogues” (1984).

Common to all, as to type: functional
In assay [1] the test system is Staphylococcus aureus. The assay is described as follows: In vitro for antibacterial activity against Staphylococcus aureus 209P JC-1.
Assay [2] deals with Escherichia coli. As to the kind of experiment: In vitro antibacterial activity against Escherichia coli NIHJ JC-2.
Assay [3] has as its system Pseudomonas aeruginosa. As to the kind of experiment: in vitro antibacterial activity against Pseudomonas aeruginosa Tsuchijima.
Assay [4] relates to Pseudomonas aeruginosa. As to the kind of experiment: Compound was evaluated in vivo for oral antibacterial activity iagainst Pseudomonas aeruginosa 12 at a dose of 4E3. The gist of the method: (§1)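 Mice were given a systemic infection and then treated by the oral route. Challenge doses in cells per mouse were 5 × 10^8 for S. aureus 50774, 9 × 10^6 for E. coli P-5101 and 4 × 10^3 for P. aeruginosa 12. The protective dose is given in mg/kg.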

Assay [5] relates to Staphylococcus aureus. As to the kind of experiment: Compound was evaluated in vivo for oral antibacterial activity against Staphylococcus aureus 50774 at a dose of 5E8. Put shortly:
as §1

Assay [6] has as its system Escherichia coli. As to the kind of experiment: Compound was evaluated in vivo for oral antibacterial activity against Escherichia coli P-5101 at a dose of 9E6. Put shortly:
as §1

For assay [7], the system named is Pseudomonas aeruginosa. As to the kind of experiment: Compound was evaluated in vivo for oral antibacterial activity against Pseudomonas aeruginosa 12 at a dose of 4E3. Put shortly:
as §1

In brackets after ≈: the same amount, converted by molar mass. Some results are limits rather than exact numbers.

As for `CCn1cc(C(=O)O)c(=O)c2cc(F)c(N3CCC(N(C)C(C)=O)C3)nc21` (stereo unspecified), the values for the MIC against Staphylococcus aureus [1], against Escherichia coli [2] and with Pseudomonas aeruginosa [3] were 0.78 µg/mL (≈ 2.07 µM), 6.25 µg/mL (≈ 16.6 µM) and 25 µg/mL (≈ 66.4 µM), respectively.

`CCn1cc(C(=O)O)c(=O)c2cc(F)c(N3CCC(NC(=O)c4ccccc4)CC3)nc21`: the MIC was 1.56 µg/mL (≈ 3.56 µM) in the assay with Staphylococcus aureus [1], 12.5 µg/mL (≈ 28.5 µM) in the assay with Escherichia coli [2] and over 100 µg/mL in the assay on Pseudomonas aeruginosa [3].

For the molecule `CC(=O)NC1CCN(c2nc3c(cc2F)c(=O)c(C(=O)O)cn3CCF)C1` (stereo unspecified), the MIC worked out at 1.56 µg/mL (≈ 4.1 µM) in the assay with Staphylococcus aureus [1], 1.56 µg/mL (≈ 4.1 µM) with Escherichia coli [2] and 25 µg/mL (≈ 65.7 µM) in the assay with Pseudomonas aeruginosa [3].

As for `CCn1cc(C(=O)O)c(=O)c2cc(F)c(N3CCC(NC(C)=O)C3)nc21` (stereo unspecified), the values for the MIC against Staphylococcus aureus [1], with Escherichia coli [2] and in the assay on Pseudomonas aeruginosa [3] were 0.78 µg/mL (≈ 2.15 µM), 6.25 µg/mL (≈ 17.2 µM) and 6.25 µg/mL (≈ 17.2 µM), respectively.

As for `CCn1cc(C(=O)O)c(=O)c2cc(F)c(N3CCC(N)CC3)nc21`, the MIC is 0.2 µg/mL (≈ 0.598 µM) with Staphylococcus aureus [1], 0.2 µg/mL (≈ 0.598 µM) with Escherichia coli [2] and 1.56 µg/mL (≈ 4.67 µM) in the assay on Pseudomonas aeruginosa [3]. Also, the ED50 with Pseudomonas aeruginosa [4] was 16.2 mg/kg; in the assay on Staphylococcus aureus [5], over 25 mg/kg; in the assay with Escherichia coli [6] it was 6.3 mg/kg.

In the case of `CCn1cc(C(=O)O)c(=O)c2cc(F)c(N3CCC(Cl)C3)nc21` (stereo unspecified), the MIC in the assay on Staphylococcus aureus [1] was 0.2 µg/mL (≈ 0.589 µM); in the assay on Escherichia coli [2] it was 0.39 µg/mL (≈ 1.15 µM); against Pseudomonas aeruginosa [3] it was 12.5 µg/mL (≈ 36.8 µM).

Regarding `C=Cn1cc(C(=O)O)c(=O)c2cc(F)c(N3CCC(NCC(F)(F)F)C3)nc21` (stereo unspecified), the MIC in the assay with Staphylococcus aureus [1] turned out to be 1.56 µg/mL (≈ 3.9 µM); in the assay on Escherichia coli [2], 6.25 µg/mL (≈ 15.6 µM); against Pseudomonas aeruginosa [3], 100 µg/mL (≈ 250 µM).

Regarding `CCCNC1CCN(c2nc3c(cc2F)c(=O)c(C(=O)O)cn3CC)C1` (stereo unspecified), the MIC in the assay on Staphylococcus aureus [1] is 25 µg/mL (≈ 69 µM); against Escherichia coli [2], 6.25 µg/mL (≈ 17.2 µM); against Pseudomonas aeruginosa [3], over 100 µg/mL.

For `CCn1cc(C(=O)O)c(=O)c2cc(F)c(N3CCCC(C(N)=O)C3)nc21` (stereo unspecified), the MIC came out at 6.25 µg/mL (≈ 17.2 µM) against Staphylococcus aureus [1], 12.5 µg/mL (≈ 34.5 µM) with Escherichia coli [2] and 50 µg/mL (≈ 138 µM) against Pseudomonas aeruginosa [3].

Turning to `C=Cn1cc(C(=O)O)c(=O)c2cc(F)c(N3CCC(N(C)C)C3)nc21` (stereo unspecified), the MIC is 3.13 µg/mL (≈ 9.04 µM) against Staphylococcus aureus [1], 0.39 µg/mL (≈ 1.13 µM) against Escherichia coli [2] and 3.13 µg/mL (≈ 9.04 µM) in the assay with Pseudomonas aeruginosa [3].

Take `CCn1cc(C(=O)O)c(=O)c2cc(F)c(N3CC(OC)C3)nc21`: the MIC turned out to be 0.78 µg/mL (≈ 2.43 µM) with Staphylococcus aureus [1], 3.13 µg/mL (≈ 9.74 µM) against Escherichia coli [2] and 6.25 µg/mL (≈ 19.5 µM) in the assay on Pseudomonas aeruginosa [3].

As for `C=Cn1cc(C(=O)O)c(=O)c2cc(F)c(N3CCC(N(C)C(C)=O)C3)nc21` (stereo unspecified), the MIC in the assay on Staphylococcus aureus [1] was determined as 1.56 µg/mL (≈ 4.17 µM); with Escherichia coli [2], 3.13 µg/mL (≈ 8.36 µM); with Pseudomonas aeruginosa [3] it was 25 µg/mL (≈ 66.8 µM).

With `CCn1cc(C(=O)O)c(=O)c2cc(F)c(N3CCC(O)C3)nc21` (stereo unspecified), the MIC in the assay on Staphylococcus aureus [1] stood at 0.39 µg/mL (≈ 1.21 µM); against Escherichia coli [2], 0.78 µg/mL (≈ 2.43 µM); with Pseudomonas aeruginosa [3], 0.78 µg/mL (≈ 2.43 µM). Further, the results for the ED50 in the assay with Pseudomonas aeruginosa [7], with Staphylococcus aureus [5] and with Escherichia coli [6] were 42 mg/kg, 5.5 mg/kg and 6.8 mg/kg, respectively.

As for `CCn1cc(C(=O)O)c(=O)c2cc(F)c(N3CCC(NC(=O)C(F)(F)F)C3)nc21` (stereo unspecified), the MIC against Staphylococcus aureus [1] was determined as 0.78 µg/mL (≈ 1.87 µM); against Escherichia coli [2], 1.56 µg/mL (≈ 3.75 µM); with Pseudomonas aeruginosa [3], 6.25 µg/mL (≈ 15 µM).

For the molecule `C=Cn1cc(C(=O)O)c(=O)c2cc(F)c(N3CCC(NC)C3)nc21` (stereo unspecified), the MIC with Staphylococcus aureus [1] amounted to 0.78 µg/mL (≈ 2.35 µM); in the assay on Escherichia coli [2], 0.1 µg/mL (≈ 0.301 µM); with Pseudomonas aeruginosa [3], 0.78 µg/mL (≈ 2.35 µM). For the same molecule, the ED50 in the assay with Pseudomonas aeruginosa [7] turned out to be 3.7 mg/kg; in the assay on Staphylococcus aureus [5] it was 1.6 mg/kg; in the assay with Escherichia coli [6], 2 mg/kg.

As for `CCn1cc(C(=O)O)c(=O)c2cc(F)c(N3CC(O)C3)nc21`, the MIC against Staphylococcus aureus [1] came to 0.78 µg/mL (≈ 2.54 µM); with Escherichia coli [2] it was 0.78 µg/mL (≈ 2.54 µM); against Pseudomonas aeruginosa [3], 3.13 µg/mL (≈ 10.2 µM).

In the case of `CCNC1CCN(c2nc3c(cc2F)c(=O)c(C(=O)O)cn3CC)C1` (stereo unspecified), the MIC is 0.78 µg/mL (≈ 2.24 µM) with Staphylococcus aureus [1], 0.78 µg/mL (≈ 2.24 µM) against Escherichia coli [2] and 3.13 µg/mL (≈ 8.98 µM) in the assay on Pseudomonas aeruginosa [3].

Turning to `CCOC1CN(c2nc3c(cc2F)c(=O)c(C(=O)O)cn3CC)C1`, the MIC with Staphylococcus aureus [1] came out at 0.78 µg/mL (≈ 2.33 µM); with Escherichia coli [2], 3.13 µg/mL (≈ 9.33 µM); in the assay with Pseudomonas aeruginosa [3] it was 25 µg/mL (≈ 74.6 µM).

With `CCn1cc(C(=O)O)c(=O)c2cc(F)c(N3CC(N4CCOCC4)C3)nc21`, the values for the MIC against Staphylococcus aureus [1], in the assay with Escherichia coli [2] and with Pseudomonas aeruginosa [3] were 1.56 µg/mL (≈ 4.14 µM), 6.25 µg/mL (≈ 16.6 µM) and 50 µg/mL (≈ 133 µM), respectively.

Consider `CCn1cc(C(=O)O)c(=O)c2cc(F)c(N3CCC(NC(N)=O)C3)nc21` (stereo unspecified), for which the MIC stood at 6.25 µg/mL (≈ 17.2 µM) with Staphylococcus aureus [1], 3.13 µg/mL (≈ 8.61 µM) against Escherichia coli [2] and 25 µg/mL (≈ 68.8 µM) in the assay on Pseudomonas aeruginosa [3].

Consider `CCn1cc(C(=O)O)c(=O)c2cc(F)c(N3CCNCC3)nc21` [ENOXACIN], for which the results for the MIC against Staphylococcus aureus [1], against Escherichia coli [2] and in the assay with Pseudomonas aeruginosa [3] were 0.78 µg/mL (≈ 2.44 µM), 0.2 µg/mL (≈ 0.624 µM) and 0.78 µg/mL (≈ 2.44 µM), respectively. The ED50 in the assay with Pseudomonas aeruginosa [7] stood at 9 mg/kg; in the assay on Staphylococcus aureus [5] it was 10 mg/kg; in the assay with Escherichia coli [6], 1.8 mg/kg.

Take `CCn1cc(C(=O)O)c(=O)c2cc(F)c(N3CCC(N)C3)nc21` (stereo unspecified) [ESAFLOXACIN]: the MIC turned out to be 0.2 µg/mL (≈ 0.624 µM) against Staphylococcus aureus [1], 0.1 µg/mL (≈ 0.312 µM) against Escherichia coli [2] and 0.39 µg/mL (≈ 1.22 µM) against Pseudomonas aeruginosa [3]. In addition, the ED50 was found to be 3.7 mg/kg in the assay with Pseudomonas aeruginosa [7], 3 mg/kg in the assay on Staphylococcus aureus [5] and 1.7 mg/kg in the assay with Escherichia coli [6].
